According to ChEMBL document CHEMBL5058577, “EUbOPEN Chemogenomics Library 2 (Multiplex)” (2022):

System: HEK-293T
Test: Multiplex assay against HEK293T
Type: toxicity, cell-based
Details: human
How it was run: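 At seeding, live cells were stained with Hoechst33342, BioTracker Green Microtubule Cytoskeleton Dye, MitoTracker Red and Annexin V Alexa Fluor 680. After compound addition they were imaged on a CQ1 microscope at 37°C and 5% CO2, and CellPathfinder machine-learning gating sorted them into Hoechst high-intensity objects or normal cells, with normal cells further split into healthy, pyknosed or fragmented nuclei and pyknosed cells into mitotic or apoptotic. Tubulin, mitochondrial-mass and membrane-permeability phenotypes are given as per cents of cells with healthy nuclei.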

[1] = 12 h, 1 µM, compound concentration 1 uM, replicate 1
[2] = 12 h, 1 µM, compound concentration 1 uM, replicate 2
[3] = 12 h, 10 µM, compound concentration 10 uM, replicate 1
[4] = 12 h, 10 µM, compound concentration 10 uM, replicate 2
[5] = 24 h, 1 µM, compound concentration 1 uM, replicate 1
[6] = 24 h, 1 µM, compound concentration 1 uM, replicate 2
[7] = 24 h, 10 µM, compound concentration 10 uM, replicate 1
[8] = 24 h, 10 µM, compound concentration 10 uM, replicate 2
[9] = 48 h, 1 µM, compound concentration 1 uM, replicate 1
[10] = 48 h, 1 µM, compound concentration 1 uM, replicate 2
[11] = 48 h, 10 µM, compound concentration 10 uM, replicate 1
[12] = 48 h, 10 µM, compound concentration 10 uM, replicate 2

Structure (SMILES): CC(C)C[C@H](CO)Nc1nc(S[C@@H](C)c2ccccc2)nc2nc(N)sc12 [AZD-8797]
- Population Apoptotic (%) [1]: 39%
- Population Fragmented Nuclei (%) [1]: 2%
- Population Healthy Nuclei (%) [1]: 81%
- Population Hoechst High Intensity Objects (%) [1]: 4%
- Population Membrane Permeable-Phenotype (%) [1]: 0%
- Population Mitochondria Different-Phenotype (%) [1]: 44%
- Population Mitotic Cells (%) [1]: 60%
- Population Normal (%) [1]: 95%
- Population Pyknosed Nuclei (%) [1]: 15%
- Population Tubulin-Different-Phenotype (%) [1]: 27%
- Total Cell Count [1]: 326
- Population Apoptotic (%) [2]: 46%
- Population Fragmented Nuclei (%) [2]: 8%
- Population Healthy Nuclei (%) [2]: 72%
- Population Hoechst High Intensity Objects (%) [2]: 7%
- Population Mitochondria Different-Phenotype (%) [2]: 57%
- Population Mitotic Cells (%) [2]: 53%
- Population Normal (%) [2]: 92%
- Population Pyknosed Nuclei (%) [2]: 18%
- Population Tubulin-Different-Phenotype (%) [2]: 22%
- Total Cell Count [2]: 356
- Population Apoptotic (%) [3]: 65%
- Population Fragmented Nuclei (%) [3]: 9%
- Population Healthy Nuclei (%) [3]: 71%
- Population Hoechst High Intensity Objects (%) [3]: 10%
- Population Membrane Permeable-Phenotype (%) [3]: 0%
- Population Mitochondria Different-Phenotype (%) [3]: 70%
- Population Mitotic Cells (%) [3]: 34%
- Population Normal (%) [3]: 89%
- Population Pyknosed Nuclei (%) [3]: 18%
- Population Tubulin-Different-Phenotype (%) [3]: 56%
- Total Cell Count [3]: 279
- Population Apoptotic (%) [4]: 67%
- Population Fragmented Nuclei (%) [4]: 6%
- Population Healthy Nuclei (%) [4]: 75%
- Population Mitochondria Different-Phenotype (%) [4]: 75%
- Population Mitotic Cells (%) [4]: 32%
- Population Tubulin-Different-Phenotype (%) [4]: 39%
- Total Cell Count [4]: 345
- Population Apoptotic (%) [5]: 37%
- Population Fragmented Nuclei (%) [5]: 7%
- Population Healthy Nuclei (%) [5]: 76%
- Population Hoechst High Intensity Objects (%) [5]: 3%
- Population Membrane Permeable-Phenotype (%) [5]: 0%
- Population Mitochondria Different-Phenotype (%) [5]: 25%
- Population Mitotic Cells (%) [5]: 62%
- Population Normal (%) [5]: 97%
- Population Pyknosed Nuclei (%) [5]: 15%
- Population Tubulin-Different-Phenotype (%) [5]: 16%
- Total Cell Count [5]: 400
- Population Apoptotic (%) [6]: 45%
- Population Healthy Nuclei (%) [6]: 81%
- Population Hoechst High Intensity Objects (%) [6]: 5%
- Population Mitochondria Different-Phenotype (%) [6]: 42%
- Population Mitotic Cells (%) [6]: 54%
- Population Normal (%) [6]: 94%
- Population Pyknosed Nuclei (%) [6]: 11%
- Population Tubulin-Different-Phenotype (%) [6]: 14%
- Total Cell Count [6]: 421
- Population Apoptotic (%) [7]: 54%
- Population Fragmented Nuclei (%) [7]: 8%
- Population Healthy Nuclei (%) [7]: 73%
- Population Hoechst High Intensity Objects (%) [7]: 9%
- Population Membrane Permeable-Phenotype (%) [7]: 0%
- Population Mitochondria Different-Phenotype (%) [7]: 64%
- Population Mitotic Cells (%) [7]: 45%
- Population Normal (%) [7]: 90%
- Population Pyknosed Nuclei (%) [7]: 17%
- Population Tubulin-Different-Phenotype (%) [7]: 39%
- Total Cell Count [7]: 346
- Population Apoptotic (%) [8]: 51%
- Population Fragmented Nuclei (%) [8]: 9%
- Population Healthy Nuclei (%) [8]: 77%
- Population Hoechst High Intensity Objects (%) [8]: 8%
- Population Mitochondria Different-Phenotype (%) [8]: 71%
- Population Mitotic Cells (%) [8]: 48%
- Population Normal (%) [8]: 91%
- Population Pyknosed Nuclei (%) [8]: 12%
- Population Tubulin-Different-Phenotype (%) [8]: 36%
- Total Cell Count [8]: 393
- Population Apoptotic (%) [9]: 43%
- Population Fragmented Nuclei (%) [9]: 15%
- Population Healthy Nuclei (%) [9]: 78%
- Population Hoechst High Intensity Objects (%) [9]: 1%
- Population Membrane Permeable-Phenotype (%) [9]: 0%
- Population Mitochondria Different-Phenotype (%) [9]: 16%
- Population Mitotic Cells (%) [9]: 56%
- Population Normal (%) [9]: 98%
- Population Pyknosed Nuclei (%) [9]: 6%
- Population Tubulin-Different-Phenotype (%) [9]: 10%
- Total Cell Count [9]: 663
- Population Apoptotic (%) [10]: 24%
- Population Fragmented Nuclei (%) [10]: 12%
- Population Healthy Nuclei (%) [10]: 79%
- Population Hoechst High Intensity Objects (%) [10]: 3%
- Population Membrane Permeable-Phenotype (%) [10]: 1%
- Population Mitochondria Different-Phenotype (%) [10]: 24%
- Population Mitotic Cells (%) [10]: 75%
- Population Normal (%) [10]: 96%
- Population Pyknosed Nuclei (%) [10]: 8%
- Population Tubulin-Different-Phenotype (%) [10]: 13%
- Total Cell Count [10]: 681
- Population Apoptotic (%) [11]: 60%
- Population Fragmented Nuclei (%) [11]: 16%
- Population Healthy Nuclei (%) [11]: 72%
- Population Hoechst High Intensity Objects (%) [11]: 7%
- Population Membrane Permeable-Phenotype (%) [11]: 0%
- Population Mitochondria Different-Phenotype (%) [11]: 57%
- Population Mitotic Cells (%) [11]: 39%
- Population Normal (%) [11]: 92%
- Population Pyknosed Nuclei (%) [11]: 11%
- Population Tubulin-Different-Phenotype (%) [11]: 28%
- Total Cell Count [11]: 416
- Population Apoptotic (%) [12]: 52%
- Population Fragmented Nuclei (%) [12]: 15%
- Population Healthy Nuclei (%) [12]: 75%
- Population Hoechst High Intensity Objects (%) [12]: 6%
- Population Mitochondria Different-Phenotype (%) [12]: 52%
- Population Mitotic Cells (%) [12]: 47%
- Population Normal (%) [12]: 93%
- Population Pyknosed Nuclei (%) [12]: 8%
- Population Tubulin-Different-Phenotype (%) [12]: 21%
- Total Cell Count [12]: 530

Structure (SMILES): COc1cc(OC2CCN(C(C)=O)CC2)ccc1C(=O)N1CCC(N2C(=O)OCc3ccccc32)CC1
- Population Apoptotic (%) [1]: 28%
- Population Fragmented Nuclei (%) [1]: 5%
- Population Healthy Nuclei (%) [1]: 83%
- Population Hoechst High Intensity Objects (%) [1]: 7%
- Population Membrane Permeable-Phenotype (%) [1]: 0%
- Population Mitochondria Different-Phenotype (%) [1]: 37%
- Population Mitotic Cells (%) [1]: 71%
- Population Normal (%) [1]: 92%
- Population Pyknosed Nuclei (%) [1]: 11%
- Population Tubulin-Different-Phenotype (%) [1]: 26%
- Total Cell Count [1]: 477
- Population Apoptotic (%) [2]: 48%
- Population Healthy Nuclei (%) [2]: 76%
- Population Mitochondria Different-Phenotype (%) [2]: 59%
- Population Mitotic Cells (%) [2]: 51%
- Population Pyknosed Nuclei (%) [2]: 18%
- Population Tubulin-Different-Phenotype (%) [2]: 21%
- Total Cell Count [2]: 381
- Population Apoptotic (%) [3]: 40%
- Population Fragmented Nuclei (%) [3]: 9%
- Population Healthy Nuclei (%) [3]: 77%
- Population Hoechst High Intensity Objects (%) [3]: 8%
- Population Membrane Permeable-Phenotype (%) [3]: 0%
- Population Mitochondria Different-Phenotype (%) [3]: 57%
- Population Mitotic Cells (%) [3]: 60%
- Population Normal (%) [3]: 91%
- Population Pyknosed Nuclei (%) [3]: 13%
- Population Tubulin-Different-Phenotype (%) [3]: 47%
- Total Cell Count [3]: 436
- Population Apoptotic (%) [4]: 67%
- Population Fragmented Nuclei (%) [4]: 4%
- Population Healthy Nuclei (%) [4]: 80%
- Population Hoechst High Intensity Objects (%) [4]: 6%
- Population Mitochondria Different-Phenotype (%) [4]: 77%
- Population Mitotic Cells (%) [4]: 32%
- Population Normal (%) [4]: 93%
- Population Pyknosed Nuclei (%) [4]: 14%
- Population Tubulin-Different-Phenotype (%) [4]: 40%
- Total Cell Count [4]: 316
- Population Apoptotic (%) [5]: 28%
- Population Fragmented Nuclei (%) [5]: 9%
- Population Healthy Nuclei (%) [5]: 78%
- Population Hoechst High Intensity Objects (%) [5]: 4%
- Population Membrane Permeable-Phenotype (%) [5]: 2%
- Population Mitochondria Different-Phenotype (%) [5]: 25%
- Population Mitotic Cells (%) [5]: 71%
- Population Normal (%) [5]: 95%
- Population Pyknosed Nuclei (%) [5]: 11%
- Population Tubulin-Different-Phenotype (%) [5]: 17%
- Total Cell Count [5]: 598
- Population Apoptotic (%) [6]: 48%
- Population Fragmented Nuclei (%) [6]: 7%
- Population Healthy Nuclei (%) [6]: 80%
- Population Hoechst High Intensity Objects (%) [6]: 6%
- Population Membrane Permeable-Phenotype (%) [6]: 0%
- Population Mitochondria Different-Phenotype (%) [6]: 40%
- Population Mitotic Cells (%) [6]: 51%
- Population Normal (%) [6]: 93%
- Population Pyknosed Nuclei (%) [6]: 12%
- Population Tubulin-Different-Phenotype (%) [6]: 15%
- Total Cell Count [6]: 491
- Population Apoptotic (%) [7]: 31%
- Population Fragmented Nuclei (%) [7]: 8%
- Population Healthy Nuclei (%) [7]: 78%
- Population Hoechst High Intensity Objects (%) [7]: 3%
- Population Membrane Permeable-Phenotype (%) [7]: 0%
- Population Mitochondria Different-Phenotype (%) [7]: 44%
- Population Mitotic Cells (%) [7]: 68%
- Population Normal (%) [7]: 96%
- Population Pyknosed Nuclei (%) [7]: 13%
- Population Tubulin-Different-Phenotype (%) [7]: 36%
- Total Cell Count [7]: 523
- Population Apoptotic (%) [8]: 49%
- Population Fragmented Nuclei (%) [8]: 7%
- Population Hoechst High Intensity Objects (%) [8]: 4%
- Population Mitochondria Different-Phenotype (%) [8]: 58%
- Population Mitotic Cells (%) [8]: 50%
- Population Normal (%) [8]: 95%
- Population Pyknosed Nuclei (%) [8]: 14%
- Population Tubulin-Different-Phenotype (%) [8]: 29%
- Total Cell Count [8]: 393
- Population Apoptotic (%) [9]: 20%
- Population Fragmented Nuclei (%) [9]: 13%
- Population Healthy Nuclei (%) [9]: 78%
- Population Hoechst High Intensity Objects (%) [9]: 3%
- Population Membrane Permeable-Phenotype (%) [9]: 1%
- Population Mitochondria Different-Phenotype (%) [9]: 19%
- Population Mitotic Cells (%) [9]: 79%
- Population Normal (%) [9]: 96%
- Population Pyknosed Nuclei (%) [9]: 8%
- Population Tubulin-Different-Phenotype (%) [9]: 13%
- Total Cell Count [9]: 902
- Population Apoptotic (%) [10]: 33%
- Population Fragmented Nuclei (%) [10]: 11%
- Population Healthy Nuclei (%) [10]: 80%
- Population Hoechst High Intensity Objects (%) [10]: 2%
- Population Mitochondria Different-Phenotype (%) [10]: 23%
- Population Mitotic Cells (%) [10]: 66%
- Population Normal (%) [10]: 97%
- Population Pyknosed Nuclei (%) [10]: 7%
- Population Tubulin-Different-Phenotype (%) [10]: 12%
- Total Cell Count [10]: 655
- Population Apoptotic (%) [11]: 36%
- Population Fragmented Nuclei (%) [11]: 13%
- Population Healthy Nuclei (%) [11]: 78%
- Population Hoechst High Intensity Objects (%) [11]: 4%
- Population Membrane Permeable-Phenotype (%) [11]: 0%
- Population Mitochondria Different-Phenotype (%) [11]: 30%
- Population Mitotic Cells (%) [11]: 63%
- Population Normal (%) [11]: 95%
- Population Pyknosed Nuclei (%) [11]: 8%
- Population Tubulin-Different-Phenotype (%) [11]: 21%
- Total Cell Count [11]: 813
- Population Fragmented Nuclei (%) [12]: 12%
- Population Healthy Nuclei (%) [12]: 80%
- Population Hoechst High Intensity Objects (%) [12]: 3%
- Population Mitochondria Different-Phenotype (%) [12]: 39%
- Population Normal (%) [12]: 96%
- Population Pyknosed Nuclei (%) [12]: 7%
- Population Tubulin-Different-Phenotype (%) [12]: 16%
- Total Cell Count [12]: 625
